# Experimental data reported in publication PMC4451255 (Bioorganic & medicinal chemistry, 2015).
# Changes are numbered by the printed parent chain.
# Tests used:
# [1] = tested on: wild-type PTP1B; assay: SDS/PAGE and fluorescence visualization of protein/FlAsH complexes; type: binding, human; conditions: 6 μM FlAsH, UV visualization
# [2] = tested on: wild-type FAP-1; assay: FlAsH inhibition of purified PTP catalytic domain, pNPP assay; type: biochemical, human; conditions: purified enzyme 50 nM, one equivalent of FlAsH
# How it was run: (§1)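 His6-tagged PTP catalytic domains (50 nM) are pre-incubated 120 min at 37 °C with test compound or DMSO (1% v/v). Activity is then assayed at 37 °C with pNPP at each enzyme's previously determined KM in 50 mM 3,3-dimethylglutarate pH 7.0, 1 mM EDTA, 50 mM NaCl. The reaction is quenched with NaOH and A405 read. Activity is normalized to DMSO-only control, triplicate, ≥3 independent experiments.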
# [3] = tested on: wild-type HePTP; assay: FlAsH inhibition of total PTP activity of crude E. coli lysates, pNPP; type: biochemical, human; conditions: whole-cell E. coli lysate, FlAsH concentrations that strongly inhibit the mutant
# How it was run: (§2)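 Cells are lysed by French press (~2000 psi) in 50 mM Tris pH 7.8, 500 mM NaCl, 5 mM imidazole. Clarified lysate takes compound or DMSO (1%) for 120 min at 37 °C. Total pNPP activity is normalized to DMSO.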
# [4] = molecular target: T1, V368C Shp2 (Homo sapiens, UniProt Q06124, V368C); assay: Mass-spectrometry-based FlAsH-induced cysteine-protection assay; type: binding; conditions: 2.7 μM enzyme, 27 μM FlAsH, 50 mM iodoacetic acid, LC/MS/MS
# T1 sequence (Q06124 247-517 V368C limits assumed): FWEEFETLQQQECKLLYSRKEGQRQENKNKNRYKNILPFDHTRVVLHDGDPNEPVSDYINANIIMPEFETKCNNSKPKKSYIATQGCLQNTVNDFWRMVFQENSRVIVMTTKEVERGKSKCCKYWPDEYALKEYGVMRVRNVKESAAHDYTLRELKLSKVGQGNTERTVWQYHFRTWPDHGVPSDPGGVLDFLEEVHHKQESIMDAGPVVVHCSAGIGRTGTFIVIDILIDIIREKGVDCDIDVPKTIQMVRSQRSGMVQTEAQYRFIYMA
# How it was run: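 Enzyme (2.7 μM) is incubated 30 min with 27 μM test compound or DMSO in pH 7.0 dimethylglutarate/EDTA/1 mM TCEP. Free cysteines are carboxymethylated with 50 mM iodoacetic acid (30 min), quenched with 100 mM TCEP, precipitated and gel-separated, then trypsin-digested in gel. Nano-LC/MS/MS uses HCD. Peptide precursor intensity ratios (compound/DMSO) are normalized to the mean of non-cysteine peptide ratios.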
# [5] = molecular target: T2, P87C PTP1B (Homo sapiens, UniProt P18031, P87C); assay: FlAsH inhibition of purified PTP catalytic domain, pNPP assay; type: biochemical; conditions: 500 nM FlAsH, continuous pNPP assay
# T2 sequence (P18031 3-277 P87C limits assumed): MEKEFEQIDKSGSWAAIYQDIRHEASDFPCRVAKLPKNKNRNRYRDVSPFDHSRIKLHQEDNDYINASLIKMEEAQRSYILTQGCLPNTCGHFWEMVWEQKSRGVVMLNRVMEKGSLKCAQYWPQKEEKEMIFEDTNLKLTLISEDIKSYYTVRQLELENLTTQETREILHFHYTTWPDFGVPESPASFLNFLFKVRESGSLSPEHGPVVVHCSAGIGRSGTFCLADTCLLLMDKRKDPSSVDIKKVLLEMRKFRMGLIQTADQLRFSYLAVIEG
# How it was run: (§3)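 No pre-incubation. pNPP at the enzyme's KM is held with 500 nM test compound or DMSO (1%) in pH 7.0 PTP buffer at 37 °C, and reactions are started by adding His6-tagged catalytic domain (50 nM). A405 is monitored continuously at 37 °C. Rates over 1-min windows are normalized to DMSO control; three independent runs are averaged and fitted as single-variable exponential decay.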
# [6] = molecular target: T1, V368C Shp2; assay: SDS/PAGE and fluorescence visualization of protein/FlAsH complexes; type: binding; conditions: 6 μM FlAsH, 2 μg enzyme, UV visualization, band at approximately 37 kD
# [7] = tested on: P2285C/Q2320C FAP-1; assay: FlAsH inhibition of total PTP activity of crude E. coli lysates, pNPP; type: biochemical, human; conditions: whole-cell E. coli lysate
# How it was run: as §2
# [8] = molecular target: T2, P87C PTP1B; assay: SDS/PAGE and fluorescence visualization of protein/FlAsH complexes; type: binding; conditions: 6 μM FlAsH, UV visualization
# [9] = tested on: wild-type PTP1B; assay: FlAsH inhibition of purified PTP catalytic domain, pNPP assay; type: biochemical, human; conditions: purified enzyme 50 nM, 120-minute pre-incubation
# How it was run: as §1
# [10] = tested on: wild-type FAP-1; assay: FlAsH inhibition of total PTP activity of crude E. coli lysates, pNPP; type: biochemical, human; conditions: whole-cell E. coli lysate, FlAsH concentrations that strongly inhibit the mutant
# How it was run: as §2
# [11] = tested on: P160C/V184C HePTP; assay: FlAsH inhibition of total PTP activity of crude E. coli lysates, pNPP; type: biochemical, human; conditions: whole-cell E. coli lysate
# [12] = tested on: P720C/H755C PTPH-1; assay: FlAsH inhibition of total PTP activity of crude E. coli lysates, pNPP; type: biochemical, human; conditions: whole-cell E. coli lysate
# How it was run: as §2
# [13] = molecular target: T3, P87C/A122C PTP1B (Homo sapiens, UniProt P18031, A122C/P87C); assay: SDS/PAGE and fluorescence visualization of protein/FlAsH complexes; type: binding; conditions: 6 μM FlAsH, UV visualization, band at 45 kD
# T3 sequence (P18031 3-277 P87C/A122C limits assumed): T2 sequence (P18031 3-277 P87C limits assumed) with A120C
# [14] = tested on: P720C/H755C PTPH-1; assay: FlAsH inhibition of purified PTP catalytic domain, pNPP assay; type: biochemical, human; conditions: purified enzyme 50 nM, one equivalent of FlAsH
# How it was run: as §1
# [15] = tested on: P160C/V184C HePTP; assay: FlAsH inhibition of purified PTP catalytic domain, pNPP assay; type: biochemical, human; conditions: purified enzyme 50 nM, one equivalent of FlAsH
# [16] = molecular target: T4, wild-type Shp2 (Homo sapiens, UniProt Q06124); assay: FlAsH inhibition of purified PTP catalytic domain, pNPP assay; type: biochemical
# T4 sequence (Q06124 247-517 limits assumed): T1 sequence (Q06124 247-517 V368C limits assumed) with C122V
# How it was run: (§4)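 Two set-ups, both using His6-tagged catalytic domain (50 nM) and pNPP in pH 7.0 3,3-dimethylglutarate buffer. In the first, enzyme is incubated with 125 nM test compound plus β-mercaptoethanol (0–1 mM), then activity is normalized to no-compound controls. In the second, there is no pre-incubation: pNPP at the enzyme's KM sits with a fixed compound level at 37 °C, enzyme starts the reaction, and A405 is followed continuously.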
# [17] = tested on: wild-type PTPH-1; assay: FlAsH inhibition of total PTP activity of crude E. coli lysates, pNPP; type: biochemical, human; conditions: whole-cell E. coli lysate, FlAsH concentrations that strongly inhibit the mutant
# How it was run: as §2
# [18] = molecular target: T1, V368C Shp2; assay: FlAsH inhibition of purified PTP catalytic domain, pNPP assay; type: biochemical
# How it was run: as §4
# [19] = tested on: P2285C/Q2320C FAP-1; assay: FlAsH inhibition of purified PTP catalytic domain, pNPP assay; type: biochemical, human; conditions: purified enzyme 50 nM, one equivalent of FlAsH
# How it was run: as §1
# [20] = tested on: wild-type HePTP; assay: as above; type: biochemical, human; conditions: purified enzyme 50 nM, one equivalent of FlAsH
# How it was run: as §1
# [21] = tested on: wild-type PTPH-1; assay: as above; type: biochemical, human; conditions: purified enzyme 50 nM, one equivalent of FlAsH
# How it was run: as §1
# [22] = molecular target: T4, wild-type Shp2; assay: SDS/PAGE and fluorescence visualization of protein/FlAsH complexes; type: binding; conditions: 6 μM FlAsH, 2 μg enzyme, UV visualization
# [23] = molecular target: T3, P87C/A122C PTP1B; assay: FlAsH inhibition of purified PTP catalytic domain, pNPP assay; type: biochemical; conditions: purified enzyme 50 nM, time-dependent
# How it was run: as §3
# [24] = 500 nM FlAsH, continuous pNPP assay, no pre-incubation
structure (smiles),measurement,setting,value
O=C(O)c1ccccc1-c1c2ccc(=O)c([As]3SCCS3)c-2oc2c([As]3SCCS3)c(O)ccc12 [FlAsH],fluorescent band of protein/FlAsH conjugate after SDS/PAGE,[1],fail to produce strongly fluorescent bands
same,inhibition of phosphatase activity,[2],not significantly inhibited
same,inhibition of total PTP activity of lysate,[3],no effects
same,protection of cysteines from modification by IAA,[4],"strongly protects C333, C367, and C368"
same,time for phosphatase activity to decrease to 50% of initial rate,[5],approximately 10 minutes
same,fluorescent band of protein/FlAsH conjugate after SDS/PAGE,[6],strongly fluorescent band
same,inhibition of total PTP activity of lysate,[7],strongly inhibited
same,fluorescent band of protein/FlAsH conjugate after SDS/PAGE,[8],fail to produce strongly fluorescent bands
same,effect of FlAsH on enzymatic activity,[9],unaffected
same,inhibition of total PTP activity of lysate,[10],no effects
same,inhibition of total PTP activity of lysate,[11],strongly inhibited
same,inhibition of total PTP activity of lysate,[12],strongly inhibited
same,fluorescent band of protein/FlAsH conjugate after SDS/PAGE,[13],strongly fluorescent band
same,inhibition of phosphatase activity,[14],novel sensitivity to FlAsH
same,inhibition of phosphatase activity,[15],drastically reduced catalytic activity
same,effect of β-mercaptoethanol on FlAsH's inhibitory effects,"[16]; 125 nM FlAsH, varying β-ME",attenuates
same,time to 50% activity,[16]; [24],~ 11 minutes
same,inhibition of total PTP activity of lysate,[17],no effects
same,effect of β-mercaptoethanol on potency of FlAsH inhibition,"[18]; 125 nM FlAsH, varying β-ME up to 8,000 times excess",no significant changes
same,time to 50% activity,[18]; [24],~ 7 minutes
same,inhibition of phosphatase activity,[19],drastically reduced catalytic activity
same,inhibition of phosphatase activity,[20],not significantly inhibited
same,inhibition of phosphatase activity,[21],not significantly inhibited
same,fluorescent band of protein/FlAsH conjugate after SDS/PAGE,[22],not present
same,inhibition by FlAsH,[23],potently inhibited
